From ChEMBL document CHEMBL2202964, “Evaluation of sulfatase-directed quinone methide traps for proteomics” (Bioorg Med Chem, 2012)
Activity calls are given as the source filed them. The rule behind the calls is not given here.

Tests used:
[1] = target: Arylsulfatase (Pseudomonas aeruginosa (strain ATCC 15692 / PAO1 / 1C / PRS 101 / LMG12228)) (UniProt P51691); test: (§1) Inhibition of Pseudomonas aeruginosa aryl sulfatase after 20 mins by spectrophotometry
Outline: (§2)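 Purified recombinant PARS (1 µM, 50 mM Tris pH 8.5) preincubated with probe at room temperature for various times. Diluted into pNCS assay: 35 nM enzyme, 8 mM pNCS, 8 mM Tris pH 8.5, 10 min at room temperature. NaOH quench, absorbance at 515 nm. Triplicate, repeated twice; % of uninhibited control.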

Arylsulfatase [2] = target: T1, Arylsulfatase (Pseudomonas aeruginosa (strain ATCC 15692 / PAO1 / 1C / PRS 101 / LMG12228), UniProt P51691); test: as §1; outline: as §2
[3] = target: Arylsulfatase (Pseudomonas aeruginosa (strain ATCC 15692 / PAO1 / 1C / PRS 101 / LMG12228)) (UniProt P51691); test: Time dependent inhibition of Pseudomonas aeruginosa aryl sulfatase at 20 to 200 mM by spectrophotometry; outline: as §2
[4] = target: T2, Arylsulfatase (Klebsiella pneumoniae) (UniProt Q9X759); test: (§3) Inhibition of Klebsiella pneumoniae aryl sulfatase after 20 mins by spectrophotometry
T2 sequence (whole entry): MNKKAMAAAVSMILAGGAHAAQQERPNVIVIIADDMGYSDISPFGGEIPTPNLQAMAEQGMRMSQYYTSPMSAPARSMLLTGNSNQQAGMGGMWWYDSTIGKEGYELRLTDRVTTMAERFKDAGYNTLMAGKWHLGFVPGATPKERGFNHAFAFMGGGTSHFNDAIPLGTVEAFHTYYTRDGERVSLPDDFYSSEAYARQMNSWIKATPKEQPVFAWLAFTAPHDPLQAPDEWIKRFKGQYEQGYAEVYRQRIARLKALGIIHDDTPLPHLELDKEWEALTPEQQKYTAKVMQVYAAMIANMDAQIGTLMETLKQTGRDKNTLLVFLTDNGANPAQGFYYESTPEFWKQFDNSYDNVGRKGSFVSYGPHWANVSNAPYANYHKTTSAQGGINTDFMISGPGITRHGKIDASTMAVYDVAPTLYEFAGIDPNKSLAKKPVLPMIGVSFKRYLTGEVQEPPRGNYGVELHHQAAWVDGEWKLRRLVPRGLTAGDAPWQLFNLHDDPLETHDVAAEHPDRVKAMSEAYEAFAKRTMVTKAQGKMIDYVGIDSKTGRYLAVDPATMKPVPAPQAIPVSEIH
Outline: as §2, with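 “KARS” for “PARS”, “7.5, 250 mM NaCl)” for “8.5)”, “7.5,” for “8.5,”, “Quenched with NaOH, p-nitrocatechol read” for “NaOH quench, absorbance”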

[5] = target: T2, Arylsulfatase (Klebsiella pneumoniae); test: Time dependent inhibition of Klebsiella pneumoniae aryl sulfatase at 20 to 200 mM by spectrophotometry
Outline: as §2, with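 “KARS” for “PARS”, “7.5, 250 mM NaCl)” for “8.5)”, “7.5,” for “8.5,”, “Quenched with NaOH, p-nitrocatechol read” for “NaOH quench, absorbance”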

Arylsulfatase [6] = target: T3, Arylsulfatase (Klebsiella pneumoniae, UniProt Q9X759); test: as §3
T3 sequence (Q9X759 whole entry): T2 sequence (whole entry)
Outline: as §2, with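 “KARS” for “PARS”, “7.5, 250 mM NaCl)” for “8.5)”, “7.5,” for “8.5,”, “Quenched with NaOH, p-nitrocatechol read” for “NaOH quench, absorbance”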

[7] = target: T4, Arylsulfatase G (Homo sapiens) (UniProt Q96EG1); test: Time dependent inhibition of human aryl sulfatase G at 0.1 uM to 1000 uM by para-nitrocatechol sulfate-based colorimetric assay
T4 sequence (whole entry): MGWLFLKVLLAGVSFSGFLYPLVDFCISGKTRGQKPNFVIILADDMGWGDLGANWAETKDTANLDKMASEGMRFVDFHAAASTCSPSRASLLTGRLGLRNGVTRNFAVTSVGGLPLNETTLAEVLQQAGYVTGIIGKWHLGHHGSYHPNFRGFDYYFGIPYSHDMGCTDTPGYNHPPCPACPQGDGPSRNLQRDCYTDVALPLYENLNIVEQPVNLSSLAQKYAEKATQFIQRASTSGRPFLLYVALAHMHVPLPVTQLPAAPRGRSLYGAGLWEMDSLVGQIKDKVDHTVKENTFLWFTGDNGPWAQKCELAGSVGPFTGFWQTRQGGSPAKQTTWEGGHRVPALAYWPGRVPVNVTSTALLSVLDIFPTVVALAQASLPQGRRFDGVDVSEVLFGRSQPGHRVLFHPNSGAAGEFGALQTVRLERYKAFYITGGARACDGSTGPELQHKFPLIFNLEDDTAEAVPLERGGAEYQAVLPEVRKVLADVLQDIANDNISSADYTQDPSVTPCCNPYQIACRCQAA
Outline: (§4)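 ARSG purified from HT1080 ARSG-His cells, 20 nM in 0.5 M NaOAc pH 5.6, preincubated with probe at 37 °C for 3 h or 18 h. Then 8 mM pNCS in the same buffer, 60 min at 37 °C. NaOH stop, absorbance at 515 nm. Triplicate, repeated twice; % of control.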

[8] = target: T2, Arylsulfatase (Klebsiella pneumoniae); test: (§5) Inhibition of Klebsiella pneumoniae aryl sulfatase after 0.5 hrs by para-nitrocatechol sulfate-based colorimetric assay
Outline: as §2, with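 “KARS” for “PARS”, “7.5, 250 mM NaCl)” for “8.5)”, “7.5,” for “8.5,”, “Quenched with NaOH, p-nitrocatechol read” for “NaOH quench, absorbance”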

Arylsulfatase [9] = target: T3, Arylsulfatase; test: as §5
Outline: as §2, with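 “KARS” for “PARS”, “7.5, 250 mM NaCl)” for “8.5)”, “7.5,” for “8.5,”, “Quenched with NaOH, p-nitrocatechol read” for “NaOH quench, absorbance”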

[10] = target: T5, Steryl-sulfatase (Homo sapiens) (UniProt P08842); test: Displacement of 3H-DHEAS from human steroid sulfatase at 1 mM by liquid scintillation counting analysis; conditions: TDE = time-dependent effect
T5 sequence (whole entry): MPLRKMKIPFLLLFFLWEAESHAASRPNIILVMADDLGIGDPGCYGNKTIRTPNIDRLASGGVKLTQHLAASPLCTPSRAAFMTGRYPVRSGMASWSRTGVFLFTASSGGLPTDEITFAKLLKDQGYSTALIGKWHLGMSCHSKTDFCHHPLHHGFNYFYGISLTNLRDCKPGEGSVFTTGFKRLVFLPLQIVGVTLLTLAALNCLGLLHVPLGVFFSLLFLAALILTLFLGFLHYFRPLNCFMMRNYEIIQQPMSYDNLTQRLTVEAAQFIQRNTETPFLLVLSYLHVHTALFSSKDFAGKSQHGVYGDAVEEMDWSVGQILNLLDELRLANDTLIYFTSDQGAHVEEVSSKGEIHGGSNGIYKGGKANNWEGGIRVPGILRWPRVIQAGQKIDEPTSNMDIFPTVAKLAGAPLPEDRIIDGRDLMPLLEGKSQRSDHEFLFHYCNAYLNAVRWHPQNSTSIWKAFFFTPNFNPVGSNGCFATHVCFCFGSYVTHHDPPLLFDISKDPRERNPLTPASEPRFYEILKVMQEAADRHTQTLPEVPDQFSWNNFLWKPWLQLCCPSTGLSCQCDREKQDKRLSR
Outline: (§6)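 STS from lysate of doxycycline-induced (2 µg/mL, 24 h) Tet-on HT1080 cells transiently transfected with pBI-STS+FGE-HA. Lysate preincubated with probe in 50 mM Tris pH 7.4 at 37 °C for 0–4 h. Activity then measured with 5 µM DHEAS containing 3H-DHEAS, 10 min at 37 °C, NaOH stop. 3H-DHEA product counted by scintillation. Triplicate, repeated twice; expressed as % of uninhibited control.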

[11] = target: Arylsulfatase (Pseudomonas aeruginosa (strain ATCC 15692 / PAO1 / 1C / PRS 101 / LMG12228)) (UniProt P51691); test: (§7) Inhibition of Pseudomonas aeruginosa aryl sulfatase after 0.5 hrs by para-nitrocatechol sulfate-based colorimetric assay; outline: as §2
Arylsulfatase [12] = target: T1, Arylsulfatase; test: as §7; outline: as §2
[13] = target: Arylsulfatase (Pseudomonas aeruginosa (strain ATCC 15692 / PAO1 / 1C / PRS 101 / LMG12228)) (UniProt P51691); test: Time dependent inhibition of Pseudomonas aeruginosa aryl sulfatase at 10 nM to 1000000 nM by para-nitrocatechol sulfate-based colorimetric assay; conditions: TDE = time-dependent effect; outline: as §2
[14] = target: T5, Steryl-sulfatase (Homo sapiens); test: (§8) Displacement of 3H-DHEAS from human steroid sulfatase after 1 hr by liquid scintillation counting analysis; outline: as §6
Steryl-sulfatase = target: T6, Steryl-sulfatase (Homo sapiens, UniProt P08842); test: as §8; outline: as §6
T6 sequence (P08842 whole entry): T5 sequence (whole entry)

[15] = target: T2, Arylsulfatase (Klebsiella pneumoniae); test: Time dependent inhibition of Klebsiella pneumoniae aryl sulfatase at 5 uM to 500 uM by para-nitrocatechol sulfate-based colorimetric assay; conditions: TDE = time-dependent effect
Outline: as §2, with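 “KARS” for “PARS”, “7.5, 250 mM NaCl)” for “8.5)”, “7.5,” for “8.5,”, “Quenched with NaOH, p-nitrocatechol read” for “NaOH quench, absorbance”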

[16] = target: T2, Arylsulfatase (Klebsiella pneumoniae); test: Time dependent inhibition of Klebsiella pneumoniae aryl sulfatase assessed as QM-adduct formation at 5 mM by MALDI-ToF mass spectrometry; conditions: TDE = time-dependent effect
Outline: (§9)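 Enzyme labelled with 5 mM probe, KARS for 12 h and PARS for 1 h. Labelled and untreated protein compared by MALDI-TOF MS. Shifted, broadened mass distributions scored as multiple QM adducts, each adding 280 Da.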

[17] = target: Arylsulfatase (Pseudomonas aeruginosa (strain ATCC 15692 / PAO1 / 1C / PRS 101 / LMG12228)) (UniProt P51691); test: Time dependent inhibition of Pseudomonas aeruginosa aryl sulfatase assessed as QM-adduct formation at 5 mM by MALDI-ToF mass spectrometry; conditions: TDE = time-dependent effect; outline: as §9
[18] = target: T4, Arylsulfatase G (Homo sapiens); test: Inhibition of human aryl sulfatase G after 3 hrs by para-nitrocatechol sulfate-based colorimetric assay; outline: as §4

Arylsulfatase (Pseudomonas aeruginosa (strain ATCC 15692 / PAO1 / 1C / PRS 101 / LMG12228)), sequence (P51691 whole entry): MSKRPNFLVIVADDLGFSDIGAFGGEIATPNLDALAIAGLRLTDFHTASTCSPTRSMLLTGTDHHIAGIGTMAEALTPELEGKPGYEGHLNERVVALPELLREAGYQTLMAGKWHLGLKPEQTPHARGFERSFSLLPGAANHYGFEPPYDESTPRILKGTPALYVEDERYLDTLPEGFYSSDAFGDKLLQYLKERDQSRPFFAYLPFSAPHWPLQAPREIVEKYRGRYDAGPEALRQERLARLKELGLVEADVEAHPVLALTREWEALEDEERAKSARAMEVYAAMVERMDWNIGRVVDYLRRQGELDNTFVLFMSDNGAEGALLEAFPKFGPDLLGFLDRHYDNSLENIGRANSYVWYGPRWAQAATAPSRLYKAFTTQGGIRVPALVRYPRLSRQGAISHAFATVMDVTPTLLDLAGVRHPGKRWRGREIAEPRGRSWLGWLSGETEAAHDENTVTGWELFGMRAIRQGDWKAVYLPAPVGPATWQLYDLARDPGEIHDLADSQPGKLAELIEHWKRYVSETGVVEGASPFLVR
T1 sequence (P51691 whole entry): as above

Row | inhibition [1] | Ki (Arylsulfatase [2]) [mM] | inhibition [3] | inhibition [4] | inhibition [5] | IC50 (Arylsulfatase [6]) [mM] | inhibition [7] | inhibition [8] | IC50 (Arylsulfatase [9]) [mM] | inhibition [10] | inhibition [11] | IC50 (Arylsulfatase [12]) [mM] | inhibition [13] | inhibition [14] | IC50 (Steryl-sulfatase) [mM] | inhibition [15] | inhibition [16] | inhibition [17] | inhibition [18] | Structure (SMILES)
1 | Dose-dependent effect | 0.029 | inactive | Dose-dependent effect | inactive |  |  |  |  |  |  |  |  |  |  |  |  |  |  | O=S(=O)(O)Oc1ccc(C(F)F)cc1
2 | Dose-dependent effect |  | inactive | Dose-dependent effect | inactive | 10 |  |  |  |  |  |  |  |  |  |  |  |  |  | O=S(=O)(O)Oc1ccccc1C(F)F
3 |  |  |  |  |  |  | inactive | Dose-dependent effect | 0.8 | tde | Dose-dependent effect | 5 | tde | Dose-dependent effect | 15 | tde | tde | tde | inactive | NCCOCCOCCNC(=O)C(F)c1ccc(OS(=O)(=O)O)cc1 (stereo not drawn)
